Among the data in ChEMBL document CHEMBL2046318, “Synthesis and biological evaluation of novel flavonols as potential anti-prostate cancer agents” (Eur J Med Chem, 2012) are Activity, IC50 and inhibition of growth values, retold here.

Usually IC50 stands for the concentration that gives 50% inhibition.

The test system of experiment [1] is CWR22R. The experiment is described as follows: Inhibition of androgen receptor expression in human 22Rv1 cells assessed as AR protein level at 20 uM after 72 hrs by densitometry relative to untreated control. It counts as functional. The arrangement: scale not given: the % may be the effect or the level left. In a few lines: (§1)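 22rv1 cells were seeded at 2 × 10^5 per well, left to adhere overnight, then treated for 72 h at 10 or 20 µM. Cells were lysed in NP-40/deoxycholate/SDS buffer with protease and phosphatase inhibitors. 15 µg protein was run on SDS-PAGE and blotted, then probed with AR, PSA and actin antisera and an HRP secondary. Bands were quantified by densitometry as % of vehicle control, mean of 3–5 replicates with SD.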

Experiment [2] relates to CWR22R. The experiment is described as follows: Inhibition of prostate specific antigen expression in human 22Rv1 cells assessed as PSA protein level at 10 uM after 72 hrs by densitometry relative to untreated control. Format: functional. The arrangement: scale not given: the % may be the effect or the level left. Put shortly: as §1
For experiment [3], the system named is CWR22R. The experiment is described as follows: Inhibition of androgen receptor expression in human 22Rv1 cells assessed as AR protein level at 10 uM after 72 hrs by densitometry relative to untreated control. It counts as functional. The arrangement: scale not given: the % may be the effect or the level left. In a few lines: as §1
The test system of experiment [4] is CWR22R. Description: Inhibition of prostate specific antigen expression in human 22Rv1 cells assessed as PSA protein level at 20 uM after 72 hrs by densitometry relative to untreated control. It counts as functional. The arrangement: scale not given: the % may be the effect or the level left. Put shortly: as §1
For experiment [5], the system named is CWR22R. The experiment is described as follows: Antiproliferative activity against human 22Rv1 cells incubated up to 144 hrs by Coulter particle count and size analyzer. The following applies: 22Rv1, 144 h. It counts as functional, cell-based. Put shortly:
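22rv1 cells in RPMI 1640 with 10% FBS were seeded at 5 × 10^3 per well, left to adhere overnight, then exposed to agents in DMSO (final DMSO <0.1%) for up to 144 h. Cells were trypsinised and counted on a Coulter counter. Cell number as % of DMSO control was plotted against log concentration at 144 h, and the IC50 was taken from the straight-line fit. Mean of 3–6 experiments.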

In experiment [6] the test system is CWR22R. The experiment is described as follows: Growth inhibition of human 22Rv1 cells at 50 uM incubated up to 144 hrs by Coulter particle count and size analyzer. Format: functional. The note with it: 22Rv1, 144 h, read-out: GI.
Experiment [7] deals with CWR22R. The experiment is described as follows: Growth inhibition of human 22Rv1 cells at 0.01 uM incubated up to 144 hrs by Coulter particle count and size analyzer. Format: functional. The following applies: 22Rv1, 144 h, read-out: GI.
Experiment [8] has as its system CWR22R. Description: Growth inhibition of human 22Rv1 cells at 0.1 uM incubated up to 144 hrs by Coulter particle count and size analyzer. It counts as functional. The note with it: 22Rv1, 144 h, read-out: GI.

For the compound `COc1cc(-c2oc3ccccc3c(=O)c2O)cc(OC)c1OC`, the Activity with CWR22R [1] came to 62%; with CWR22R [2], 21%; in the experiment with CWR22R [3] it was 96%; with CWR22R [4], 23%. For the same compound, in the experiment on CWR22R [5], it took 3.1 µM to reach half-maximal inhibition (IC50).
The matching figures for `O=c1c(O)c(-c2cc(O)c(O)c(O)c2)oc2ccccc12`: 89%, 110%, 94%, 109% and 7.7 µM.
The matching figures for `COc1cc(-c2oc3ccccc3c(=O)c2OC)cc(OC)c1OC`: 80%, 167%, 94%, 149% and 2.6 µM.
Regarding `COc1cc(OC)cc(-c2oc3ccccc3c(=O)c2O)c1`, the Activity with CWR22R [1] was 72%; with CWR22R [2], 133%; in the experiment with CWR22R [3] it was 74%; in the experiment on CWR22R [4], 109%. Also, in the experiment with CWR22R [5], 12.4 µM corresponded to half-maximal inhibition (IC50).
Taken in the same sequence, the figures for `COc1cc(-c2oc3ccc(F)cc3c(=O)c2O)cc(OC)c1OC` were 75%, 14%, 91%, 5% and 3.3 µM.
Regarding `COc1cc(-c2oc3ccccc3c(=O)c2F)cc(OC)c1OC`, the inhibition of growth at 50 µM with CWR22R [6] was determined as 48%. Also, the Activity is on record as 125% in the experiment on CWR22R [1], 63% in the experiment on CWR22R [2], 110% in the experiment on CWR22R [3] and 63% with CWR22R [4]. The inhibition of growth at 0.01 µM in the experiment with CWR22R [7] was 18%. Moreover, in the experiment with CWR22R [8], the inhibition of growth at 0.1 µM was 46%. This compound gave an IC50 in the experiment on CWR22R [5] of over 40 µM.
As for `COc1cc(-c2oc3cc(F)ccc3c(=O)c2O)cc(OC)c1OC`, the Activity in the experiment with CWR22R [1] came to 75%; with CWR22R [2] it was 37%; in the experiment on CWR22R [3], 112%; in the experiment on CWR22R [4] it was 22%. The IC50 in the experiment on CWR22R [5] worked out at 4 µM.
The matching figures for `O=c1c(O)c(-c2cc(O)c(O)c(O)c2)oc2cc(F)ccc12`: 94%, 111%, 100%, 106% and 11.6 µM.
The matching figures for `COc1cc(-c2oc3cc(F)cc(F)c3c(=O)c2O)cc(OC)c1OC`: 103%, 95%, 100%, 68% and 5.9 µM.
Taken in the same sequence, the figures for `O=c1c(O)c(-c2cc(O)c(O)c(O)c2)oc2cc(F)cc(F)c12` were 90%, 134%, 118%, 132% and 6.3 µM.
On to `COc1ccc(-c2oc3cc(F)cc(F)c3c(=O)c2O)cc1OC`, for which the Activity in the experiment on CWR22R [1] stood at 94%; in the experiment on CWR22R [2], 78%; in the experiment with CWR22R [3], 110%; in the experiment with CWR22R [4], 88%. The compound further had an IC50 in the experiment with CWR22R [5] of 7.4 µM.
The matching figures for `O=c1c(O)c(-c2ccc(O)c(O)c2)oc2cc(F)cc(F)c12`: 86%, 61%, 116%, 22% and 16.3 µM.
Take `COc1ccc(-c2oc3cc(F)cc(F)c3c(=O)c2O)cc1`: the Activity came out at 111% with CWR22R [1], 85% with CWR22R [2], 115% in the experiment on CWR22R [3] and 66% with CWR22R [4]. This compound came in with a concentration for half-maximal inhibition (IC50) in the experiment on CWR22R [5] of 15.8 µM.
The matching figures for `O=c1c(O)c(-c2ccc(O)cc2)oc2cc(F)cc(F)c12`: 96%, 77%, 136%, 33% and 28.7 µM.
On to `COc1ccc(-c2oc3cc(F)ccc3c(=O)c2O)cc1OC`, for which the Activity with CWR22R [1] amounted to 120%; in the experiment on CWR22R [2] it was 78%; in the experiment with CWR22R [3] it was 129%; in the experiment with CWR22R [4], 70%. Moreover, the half-maximal inhibitory concentration (IC50) with CWR22R [5] is over 40 µM.
Taken in the same sequence, the figures for `O=c1c(O)c(-c2ccc(O)c(O)c2)oc2cc(F)ccc12` were 59%, 21%, 108%, 18% and 9.2 µM.
Take `COc1ccc(-c2oc3cc(F)ccc3c(=O)c2O)cc1`: the Activity came to 104% in the experiment on CWR22R [1], 70% in the experiment with CWR22R [2], 112% with CWR22R [3] and 62% in the experiment on CWR22R [4]. Further, the half-maximal inhibitory concentration (IC50) with CWR22R [5] came to 7.1 µM.
The matching figures for `O=c1c(O)c(-c2ccc(O)cc2)oc2cc(F)ccc12`: 64%, 32%, 129%, 3% and 8.4 µM.
Turning to `COc1cccc(-c2oc3ccccc3c(=O)c2O)c1`, the Activity in the experiment with CWR22R [1] came to 23%; with CWR22R [2] it was 27%; in the experiment on CWR22R [3], 64%; in the experiment with CWR22R [4], 13%. The same compound came in with an IC50 in the experiment on CWR22R [5] of 5.3 µM.
Taken in the same sequence, the figures for `COc1ccc(-c2oc3ccccc3c(=O)c2O)cc1` were 61%, 127%, 71%, 115% and 30.5 µM.
With `COc1ccc(-c2oc3ccccc3c(=O)c2O)cc1OC` [3-HYDROXY-3',4'-DIMETHOXYFLAVONE], the Activity with CWR22R [1] is given as 81%; with CWR22R [2], 61%; with CWR22R [3], 63%; with CWR22R [4], 56%. This compound also registered an IC50 in the experiment on CWR22R [5] of 12.3 µM.
Regarding `O=c1c(O)c(-c2ccc(O)c(O)c2)oc2cc(O)ccc12` [FISETIN], the Activity with CWR22R [1] worked out at 101%; in the experiment on CWR22R [2], 51%; in the experiment with CWR22R [3], 109%; with CWR22R [4] it was 44%. In addition, the 50% inhibitory concentration (IC50) with CWR22R [5] was 25.9 µM.
As for `O=c1c(O)c(-c2ccccc2)oc2ccccc12` [FLAVONOL], the Activity is on record as 92% in the experiment with CWR22R [1], 124% in the experiment with CWR22R [2], 100% in the experiment on CWR22R [3] and 80% with CWR22R [4]. The compound further came in with an IC50 in the experiment with CWR22R [5] of 14.9 µM.
Regarding `O=c1c(O)c(-c2ccc(O)cc2)oc2cc(O)cc(O)c12` [KAEMPFEROL], the Activity with CWR22R [1] amounted to 131%; in the experiment with CWR22R [2], 33%; in the experiment on CWR22R [3] it was 128%; in the experiment on CWR22R [4] it was 37%. For the same compound, in the experiment on CWR22R [5], the half-maximal inhibitory concentration (IC50) is over 40 µM.
Taken in the same sequence, the figures for `O=c1c(O)c(-c2cc(O)c(O)c(O)c2)oc2cc(O)cc(O)c12` [MYRICETIN] were 114%, 110%, 119%, 121% and 13.1 µM.
Taken in the same sequence, the figures for `O=c1c(O)c(-c2ccc(O)c(O)c2)oc2cc(O)cc(O)c12` [QUERCETIN] were 120%, 40%, 114%, 31% and 15.5 µM.
The matching figures for `O=c1c(O)c(-c2ccc(O)cc2)oc2cc(O)ccc12` [RESOKAEMPFEROL]: 125%, 47%, 141%, 39% and 30.2 µM.
With `O=c1c(O)c(-c2cc(O)c(O)c(O)c2)oc2cc(O)ccc12` [ROBINETIN], the Activity with CWR22R [1] was 102%; in the experiment on CWR22R [2], 69%; with CWR22R [3], 84%; with CWR22R [4], 111%. Moreover, it took 7.1 µM to reach half-maximal inhibition in the experiment with CWR22R [5] (IC50).
